Activity calls are given as the source filed them. The calls are words filed in the database; no cut-off is given here.
Legend:
[1] = Permeability of the compound by PAMPA; format: ADME; details: read-out: permeability
Outline: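 PAMPA with precoated trilayer lipid/oil/lipid membranes, donor wells holding 200 μM compound in PBS pH 7.4 (2% DMSO final), in triplicate. Incubated 5 h at room temperature. Donor and acceptor concentrations determined by UV plate reader or HPLC-UV against calibration curves. Pe and mass retention R calculated.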

[2] = Inhibition of Dengue virus NS2B-NS3 protease expressed in Escherichia coli BL 21 (DE3) using Abz-Nle-Lys-Arg-Arg-Ser-3-(NO2)Tyr as substrate assessed as enzyme-inhibitor complex by Cornish-Bowden plot analysis; details: in the assay text read “Dixon plot” for “Cornish-Bowden plot”
Outline: (§1)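 DEN2 NS2B–NS3 FRET assay run at inhibitor 0–6 μM (prior-series compounds 5–50 μM) and substrate 50, 100, 150 and 200 μM, in triplicate, with inner-filter correction. Ki from Dixon plots (1/v vs [I]) and Ki′ from Cornish-Bowden plots (S/v vs [I]). Inhibition mode assigned from these plots.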

[3] = system: Huh-7; assay: Cytotoxicity against human HuH7 cells at <50 uM after 48 hrs by firefly reporter assay; format: cell-based; details: huh-7, 48 h
Outline: (§2)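 Uninfected Huh-7 cells stably expressing firefly luciferase, seeded 5000/well and incubated overnight at 37 °C. Compound added at 1.56–50 μM, plus 100, 200 and 400 μM, then incubated as for infected cells (further 48 h after the 4 h point). Firefly luminescence read with 70 μM luciferin and 2 mM ATP. Mean of three wells as percent of DMSO control.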

[4] = system: Dengue virus; assay: Inhibition of Dengue virus NS2B-NS3 protease expressed in Escherichia coli BL 21 (DE3) using Abz-Nle-Lys-Arg-Arg-Ser-3-(NO2)Tyr as substrate at 50 uM after 15 mins
[5] = system: West Nile virus; assay: Inhibition of West Nile virus NS2B-NS3 protease expressed in Escherichia coli BL 21 (DE3) using Abz-Gly-Leu-Lys-Arg-Gly-Gly-3-(NO2)Tyr as substrate at 50 uM after 15 mins
[6] = target: Prothrombin (Homo sapiens) (UniProt P00734); assay: Inhibition of thrombin (unknown origin) using Boc-Val-Pro-Arg-AMC as substrate at 25 uM after 10 mins by continuous fluorimetric assay
Outline: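 Thrombin (10 nM) preincubated 15 min with inhibitor (25 μM final) in 50 mM Tris-HCl pH 7.5, 150 mM NaCl, 0.05% Tween 20. Boc-Val-Pro-Arg-AMC then added to 50 μM (Km 16 μM). Fluorescence (ex 355 nm, em 460 nm) followed for 10 min as slope. Triplicate; percent inhibition versus no-inhibitor control.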

[7] = system: dengue virus type 2; assay: Antiviral activity against Dengue virus 2 infected in human Huh-7 cells assessed as inhibition of virus-induced plaque formation at 50 uM after 48; format: functional, organism-based
Outline: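 Huh-7 cells seeded in 12-well plates and pretreated with compound (50 μM) for 4 h. Infected for 1 h with dengue reporter virus (MOI 5) in the presence of compound, then medium replaced with compound-containing DMEM. Supernatant harvested at 48 h and filtered. Titer determined by plaque assay on Vero cells. Mean ± SD of three independent experiments.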

[8] = Inhibition of Dengue virus NS2B-NS3 protease expressed in Escherichia coli BL 21 (DE3) using Abz-Nle-Lys-Arg-Arg-Ser-3-(NO2)Tyr as substrate assessed as enzyme-substrate-inhibitor complex by Cornish-Bowden plot analysis; outline: as §1
[9] = system: Dengue virus; assay: Mixed type inhibition of Dengue virus NS2B-NS3 protease expressed in Escherichia coli BL 21 (DE3) using Abz-Nle-Lys-Arg-Arg-Ser-3-(NO2)Tyr as substrate by Cornish-Bowden plot analysis; outline: as §1
[10] = Inhibition of Dengue virus NS2B-NS3 protease expressed in Escherichia coli BL 21 (DE3) using Abz-Nle-Lys-Arg-Arg-Ser-3-(NO2)Tyr as substrate after 15 mins
[11] = system: dengue virus type 2; assay: Antiviral activity against Dengue virus 2 infected in human Huh-7 cells assessed as inhibition of viral replication after 48 hrs by luciferase reporter gene assay; format: functional, organism-based; details: Huh-7, 48 h
Outline: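 Huh-7 cells seeded 5000/well, incubated overnight at 37 °C, then given compound (1.56–50 μM final, 2-fold series in DMEM with 10% FCS). Dengue 2 renilla luciferase reporter virus (MOI 10) added 4 h later. After 48 h at 37 °C, cells lysed and renilla luminescence read with coelenterazine. At least four wells per concentration, expressed relative to DMSO control. EC50 by nonlinear regression.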

[12] = Solubility of the compound in PBS buffer; format: physicochemical
[13] = system: Dengue virus; assay: Mixed/noncompetitive type inhibition of Dengue virus NS2B-NS3 protease expressed in Escherichia coli BL 21 (DE3) using Abz-Nle-Lys-Arg-Arg-Ser-3-(NO2)Tyr as substrate by Cornish-Bowden plot analysis; outline: as §1
[14] = system: Dengue virus; assay: Uncompetitive inhibition of Dengue virus NS2B-NS3 protease expressed in Escherichia coli BL 21 (DE3) using Abz-Nle-Lys-Arg-Arg-Ser-3-(NO2)Tyr as substrate by Cornish-Bowden plot analysis; outline: as §1
[15] = system: Dengue virus; assay: Displacement of aprotinin from Dengue virus NS2B-NS3 protease expressed in Escherichia coli BL 21 (DE3) by tryptophan fluorescence quenching assay
Outline: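 Tryptophan quenching assay: DEN protease (4 μM) incubated with inhibitor at 0–50 μM, and also with inhibitor (50 μM) plus aprotinin (10 μM). Enzyme and aprotinin autofluorescence measured as negative control. Fluorescence read at ex 280 nm, em 330 nm; triplicate.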

[16] = system: Dengue virus; assay: Competitive inhibition of Dengue virus NS2B-NS3 protease expressed in Escherichia coli BL 21 (DE3) using Abz-Nle-Lys-Arg-Arg-Ser-3-(NO2)Tyr as substrate by Cornish-Bowden plot analysis; outline: as §1
[17] = system: Huh-7; assay: Cytotoxicity against human HuH7 cells at 50 uM after 48 hrs by firefly reporter assay; format: cell-based; details: huh-7, 48 h; outline: as §2
[18] = system: Huh-7; assay: Cytotoxicity against human HuH7 cells at >100 uM after 48 hrs by firefly reporter assay; format: cell-based; details: huh-7, 48 h; outline: as §2

SMILES	Papp [1] [×10⁻⁶ cm/s]	Ki [2] [µM]	Activity [3]	inhibition [4] [%]	inhibition [5] [%]	inhibition [6] [%]	inhibition [7]	Ki [8] [µM]	inhibition [9]	IC50 [10] [µM]	EC50 [11] [µM]	solubility [12]	inhibition [13]	inhibition [14]	inhibition [15]	inhibition [16]	Activity [17]	Activity [18]
CCCC[C@H](NC(=O)[C@H](CCCCN)NC(=O)[C@H](CCCNC(=N)N)NC(=O)c1ccc(/C=C2\SC(=O)N(Cc3ccc(Cl)cc3)C2=O)cc1)C(N)=O	1.11	2.2	Non-toxic	99.4	88.2	18	inactive	5.4	Active	3.2	41.1	–	–	–	–	–	–	–
CCCC[C@H](NC(=O)[C@H](CCCCN)NC(=O)[C@H](CCCNC(=N)N)NC(=O)c1ccc(/C=C2\SC(=S)N(CCc3ccccc3)C2=O)cc1)C(N)=O	–	13.6	Non-toxic	99.6	98.3	6.2	–	5.1	Active	7.7	25.6	Insoluble	–	–	–	–	–	–
CCCC[C@H](NC(=O)[C@H](CCCCN)NC(=O)[C@H](CCCNC(=N)N)NC(=O)c1ccc(/C=C2\SC(=O)N(C3CCCC3)C2=O)cc1)C(N)=O	0.44	1.8	–	98.2	51.8	16	–	7.9	Active	2.5	44.9	–	–	–	–	–	–	–
CCCC[C@H](NC(=O)[C@H](CCCCN)NC(=O)[C@H](CCCNC(=N)N)NC(=O)c1ccc(/C=C2\SC(=S)N(Cc3ccc(C)cc3)C2=O)cc1)C(N)=O	–	6.2	–	99.1	96.3	10.9	–	7.6	–	7.5	–	–	Active	–	–	–	–	–
CCCCC(C(=O)OC)N1C(=O)/C(=C/c2ccc(C(=O)N[C@@H](CCCNC(=N)N)C(=O)N[C@@H](CCCCN)C(=O)N[C@@H](CCCC)C(N)=O)cc2)SC1=S (some centres undefined)	0.87	> 10	–	101	94.2	9	–	5.3	–	11.6	48.8	–	–	Active	–	–	–	–
CCCC[C@H](NC(=O)[C@H](CCCCN)NC(=O)[C@H](CCCNC(=N)N)NC(=O)c1ccc(/C=C2\SC(=O)N(CCc3ccccc3)C2=O)cc1)C(N)=O	0.82	1.8	Non-toxic	96.8	57.8	15.3	–	> 10	–	3.5	37.2	–	–	–	Dose-dependent effect	Active	–	–
CCCC[C@H](NC(=O)[C@H](CCCCN)NC(=O)[C@H](CCCNC(=N)N)NC(=O)c1ccc(/C=C2\SC(=S)N(Cc3ccc(Cl)cc3)C2=O)cc1)C(N)=O	–	> 10	Non-toxic	100	100	13.3	Active	8.6	–	> 10	31.5	Insoluble	–	Active	–	–	Toxic	–
CCCC[C@H](NC(=O)[C@H](CCCCN)NC(=O)[C@H](CCCNC(=N)N)NC(=O)c1ccc(/C=C2\SC(=S)N(Cc3ccc(OC)cc3)C2=O)cc1)C(N)=O	0.6	7.8	–	99.6	99	15	–	8.3	–	7.9	37.3	–	Active	–	–	–	–	–
CCCC[C@H](NC(=O)[C@H](CCCCN)NC(=O)[C@H](CCCNC(=N)N)NC(=O)c1ccc(/C=C2\SC(=S)N(C3CCCCC3)C2=O)cc1)C(N)=O	1.82	9.3	Non-toxic	99.2	96.9	14.2	Active	4.4	Active	6.1	16.7	–	–	–	–	–	–	Toxic
CCCC[C@H](NC(=O)[C@H](CCCCN)NC(=O)[C@H](CCCNC(=N)N)NC(=O)c1ccc(/C=C2\SC(=S)N(Cc3ccccc3)C2=O)cc1)C(N)=O	–	8.8	–	99.3	92.4	13.1	–	5.5	–	10.9	–	–	Active	–	–	–	–	–
CCCC[C@H](NC(=O)[C@H](CCCCN)NC(=O)[C@H](CCCNC(=N)N)NC(=O)c1ccc(/C=C2\SC(=O)N(Cc3ccccc3)C2=O)cc1)C(N)=O	–	1.7	Non-toxic	98.6	57.9	17.3	–	> 10	–	2.9	> 50	–	–	–	Dose-dependent effect	Active	–	–
CCCC[C@H](NC(=O)[C@H](CCCCN)NC(=O)[C@H](CCCNC(=N)N)NC(=O)c1ccc(/C=C2\SC(=S)N(Cc3ccc(F)cc3)C2=O)cc1)C(N)=O	–	> 10	–	99.4	97.9	9.6	–	7.9	–	> 10	–	–	–	Active	–	–	–	–

From ChEMBL document CHEMBL2440094, “Thiazolidinone-peptide hybrids as dengue virus protease inhibitors with antiviral activity in cell culture” (J Med Chem, 2013)
